Activity calls are given as the source filed them. No cut-off for these calls is given here.
How the values were obtained:
[1] = target: T1, 5-hydroxytryptamine receptor 7 (Homo sapiens, UniProt P34969); assay: Displacement of [3H]LSD from human recombinant 5HT7 receptor expressed in CHO cells; format: cell-based
In short: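 Cloned human 5-HT7 receptor from CHO cells, labelled with [3H]LSD; nonspecific binding with 25 µM clozapine. Stopped by filtration on PEI-soaked GF/C filters, then scintillation counting. Ki from two displacement curves of nine concentrations each, run in triplicate.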

[2] = target: T2, 5-hydroxytryptamine receptor 1A (Rattus norvegicus) (UniProt P19327); assay: Displacement of [3H]8-OH-DPAT from 5HT1A receptor in rat frontal cortex membrane at 0.1 uM; format: cell membranes
T2 sequence (whole entry): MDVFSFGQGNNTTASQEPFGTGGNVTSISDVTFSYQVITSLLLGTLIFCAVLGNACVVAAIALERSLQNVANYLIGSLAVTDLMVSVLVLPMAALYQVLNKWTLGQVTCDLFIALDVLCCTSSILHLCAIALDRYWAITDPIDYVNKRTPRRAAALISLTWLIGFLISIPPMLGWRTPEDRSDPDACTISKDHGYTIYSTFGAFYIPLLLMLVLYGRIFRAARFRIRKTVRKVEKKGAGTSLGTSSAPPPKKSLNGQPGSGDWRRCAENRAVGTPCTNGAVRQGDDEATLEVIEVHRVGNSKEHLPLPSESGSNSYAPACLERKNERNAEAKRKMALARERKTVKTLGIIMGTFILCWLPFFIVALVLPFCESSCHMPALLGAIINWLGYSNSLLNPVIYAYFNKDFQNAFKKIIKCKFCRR
In short: (§1)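 Rat tissue homogenized in 50 mM Tris-HCl pH 7.7, washed by repeated 40000g spins with a 10 min 37 °C incubation. Buffer: Tris-HCl, 6.66 mM CaCl2, 16.66 µM pargyline, 0.166% ascorbate. Labelled with 1.5 nM [3H]8-OH-DPAT, 45 min at 25 °C; nonspecific with 10 µM 5-HT. GF/B filtration, then scintillation counting; percent inhibition.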

[3] = target: T2, 5-hydroxytryptamine receptor 1A (Rattus norvegicus); assay: Displacement of [3H]8-OH-DPAT from 5HT1A receptor in rat frontal cortex membrane at 10 nM; format: cell membranes; in short: as §1
Rattus norvegicus [4] = assay: Anxiolytic activity in ip dosed Wistar rat assessed as number of punished licks for 5 mins by conflict drinking test; format: functional; settings: read-out: MED
In short: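 Modified Vogel test in male Wistar rats, 160–180 g, water-deprived 48 h and fasted 24 h. Dosed ip 30 min before test. After a 30 s free-drinking period, 600 µA, 0.6 s shocks came through the spout every 20 licks over 5 min. Punished licks counted; minimal effective dose reported.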

Mus musculus = assay: Anxiolytic activity in ip dosed NMRI mouse assessed as behavioral activity for 5 mins by light dark assay; format: functional; settings: read-out: MED
In short: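 Male NMRI mice, 25–33 g, kept in a dark room and dosed ip 30 min before test, then placed in the centre of the lit area. Over 5 min, time in each area, transitions, and horizontal and vertical activity were recorded. Minimal effective dose by one-way ANOVA with Duncan's test.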

[5] = target: T1, 5-hydroxytryptamine receptor 7; assay: Antagonist activity at human 5HT7A receptor expressed in CHO cells assessed as inhibition of […]-induced cAMP elevation at 10 nM administered before […] challenge; format: functional, cell-based; parameters: scale not given: the % may be the effect or the level left
In short: (§2)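 CHO cells stably expressing human 5-HT7A, cultured in F12:DMEM with 5% FCS, seeded 24 h ahead. Compounds from 1 mM DMSO stock (final DMSO 0.1%) preincubated 10 min, then 20 min with 10 nM 5-CT at 37 °C. Cells lysed, cAMP by EIA, normalized to BCA protein. The 5-CT-induced level is taken as 100%; six independent experiments.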

[6] = target: T1, 5-hydroxytryptamine receptor 7; assay: Antagonist activity at human 5HT7A receptor expressed in CHO cells assessed as inhibition of […]-induced cAMP elevation at 1 uM; format: functional, cell-based; parameters: scale not given: the % may be the effect or the level left; in short: as §2
Rattus norvegicus [7] = species: Rattus norvegicus; assay: Metabolic stability in rat; format: ADME, organism-based; settings: in vitro

T1 sequence (P34969 whole entry): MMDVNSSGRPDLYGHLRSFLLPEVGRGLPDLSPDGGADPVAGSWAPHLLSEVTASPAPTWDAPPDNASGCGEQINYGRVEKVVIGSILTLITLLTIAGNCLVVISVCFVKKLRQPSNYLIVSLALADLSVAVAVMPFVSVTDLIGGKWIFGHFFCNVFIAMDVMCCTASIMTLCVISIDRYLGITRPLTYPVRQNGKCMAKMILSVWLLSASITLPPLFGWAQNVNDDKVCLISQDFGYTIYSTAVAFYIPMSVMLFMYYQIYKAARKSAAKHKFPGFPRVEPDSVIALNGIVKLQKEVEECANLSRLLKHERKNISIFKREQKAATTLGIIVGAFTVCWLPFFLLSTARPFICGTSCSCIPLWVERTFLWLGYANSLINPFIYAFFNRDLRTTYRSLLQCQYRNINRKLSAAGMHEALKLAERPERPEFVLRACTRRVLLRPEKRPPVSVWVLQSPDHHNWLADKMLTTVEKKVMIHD

Row | Ki ([1]; read-out: Ki) [nM] | Activity [2] [%] | Activity [3] [%] | Activity [5] | Activity [6] [%] | Ki ([1]; read-out: Log Ki (converted)) [nM] | Stability (Rattus norvegicus [7]) [%] | Structure (SMILES) | minimal effective dose (Rattus norvegicus [4]) [mg/kg] | minimal effective dose (Mus musculus) [mg/kg]
1 | 25.4 | 24 | 3 | – | – | – | – | CCC1(CCCCN2CCN(c3ccc(OC)cc3)CC2)C(=O)Nc2ccccc21 (centres undefined) | > 20 | –
2 | 9.46 | 7 | – | – | – | – | – | CCC1(CCCCN2CCN(c3cccc(Cl)c3)CC2)C(=O)Nc2c(Cl)cc(Cl)cc21 (centres undefined) | > 20 | –
3 | 0.63 | 11 | 0 | – | – | – | – | CCC1(CCCCN2CCN(c3ccc(Cl)c(Cl)c3)CC2)C(=O)Nc2ccccc21 (centres undefined) | > 20 | –
4 | 5.97 | 0 | – | – | – | – | – | CCC1(CCCCN2CCN(c3ccc(Cl)cc3)CC2)C(=O)Nc2c(Cl)cc(F)cc21 (centres undefined) | > 20 | –
5 | 4.75 | 31 | – | – | – | – | – | CCC1(CCCCN2CCN(c3cccc(Cl)c3)CC2)C(=O)Nc2c(Cl)cc(F)cc21 (centres undefined) | > 20 | > 10
6 | 1.5 | 7 | – | – | – | – | – | CCC1(CCCCN2CCN(c3ccc(F)cc3)CC2)C(=O)Nc2ccc(F)cc21 (centres undefined) | > 20 | –
7 | 8.27 | 18 | – | – | – | – | – | CCC1(CCCCN2CCN(c3cccc(Cl)c3)CC2)C(=O)Nc2ccc(Cl)cc21 (centres undefined) | > 20 | –
8 | 1.24 | 11 | 0 | – | – | – | – | CCC1(CCCCCN2CCN(c3ccc(Cl)cc3)CC2)C(=O)Nc2ccccc21 (centres undefined) | > 20 | –
9 | 3.72 | 0 | – | – | – | – | – | CCC1(CCCCN2CCN(c3ccc(Cl)cc3)CC2)C(=O)Nc2ccc(Cl)cc21 (centres undefined) | > 20 | –
10 | 5.38 | 79 | 28 | – | – | – | – | CCC1(CCCCN2CCN(c3ccccc3OC)CC2)C(=O)Nc2ccccc21 (centres undefined) | 10 | –
11 | 7.65 | 52 | – | – | > 95 | – | – | CCC1(CCCCN2CCc3ccccc3C2)C(=O)Nc2ccccc21 (centres undefined) | > 20 | –
12 | 4.31 | 29 | – | – | – | – | – | CCC1(CCCCN2CCc3sccc3C2)C(=O)Nc2ccccc21 (centres undefined) | > 20 | > 10
13 | 33.4 | 42 | 12 | – | – | – | – | CCC1(CCCCN2CCN(c3ccccc3)CC2)C(=O)N(C)c2ccccc21 (centres undefined) | 20 | –
14 | 2.55 | 33 | 6 | – | – | – | – | CCC1(CCCCN2CCN(c3cccc(OC)c3)CC2)C(=O)Nc2ccccc21 (centres undefined) | > 20 | –
15 | 2.07 | 26 | 6 | – | – | – | – | CCC1(CCCCN2CCN(c3ccccc3)CC2)C(=O)Nc2ccccc21 (centres undefined) | 10 | –
16 | 0.66 | 11 | 0 | 40% | > 95 | – | – | CCC1(CCCCN2CCN(c3ccc(C)c(Cl)c3)CC2)C(=O)Nc2ccccc21 (centres undefined) | > 20 | –
17 | – | 0 | – | – | > 95 | – | – | CCC1(CCCCN2CCC(C)CC2)C(=O)Nc2ccccc21 (centres undefined) | – | –
18 | 21 | 91 | 57 | – | – | – | – | CCC1(CCCN2CCN(c3cccc(Cl)c3)CC2)C(=O)Nc2ccccc21 (centres undefined) | > 20 | 3
19 | 1.45 | 43 | 12 | 20% | > 95 | – | – | CCC1(CCCCCN2CCN(c3cccc(Cl)c3)CC2)C(=O)Nc2ccccc21 (centres undefined) | > 10 | > 10

Row | Ki ([1]; read-out: Ki) [nM] | Activity [2] [%] | Activity [3] [%] | Activity [5] | Activity [6] [%] | Ki ([1]; read-out: Log Ki (converted)) [nM] | Stability (Rattus norvegicus [7]) [%] | Structure (SMILES) | minimal effective dose (Rattus norvegicus [4]) [mg/kg] | minimal effective dose (Mus musculus) [mg/kg]
20 | 5.3 | 11 | – | – | – | – | – | CCC1(CCCCN2CCC(c3ccc(F)cc3)CC2)C(=O)Nc2ccccc21 (centres undefined) | 20 | > 10
21 | – | – | – | 80% | > 95 | – | – | CC1CCN(CC[C@H]2CCCN2S(=O)(=O)c2cccc(O)c2)CC1 | – | –
22 | 0.49 | 40 | 9 | 80% | > 95 | – | – | O=C1Nc2ccccc2C1CCCCN1CCN(c2cccc(Cl)c2)CC1 (centres undefined) | < 5 | > 10
23 | 0.6 | 14 | 0 | – | – | – | – | CCC1(CCCCN2CCN(c3ccc(F)c(Cl)c3)CC2)C(=O)Nc2ccccc21 (centres undefined) | > 20 | –
24 | – | – | – | – | – | 2.14 | – | COc1ccccc1N1CCN(CCCCC23CCCc4cccc(c42)NC3=O)CC1 (centres undefined) | – | –
25 | 0.67 | 37 | 11 | – | – | – | – | CCC1(CCCCN2CCN(c3cccc(Cl)c3)CC2)C(=O)Nc2cc(F)ccc21 (centres undefined) | > 20 | –
26 | 0.38 | 11 | 2 | – | – | – | 9 | CCC1(CCCCN2CCN(c3ccc(Cl)cc3)CC2)C(=O)Nc2ccccc21 (centres undefined) | 10 | > 10
27 | 9.07 | 16 | – | – | – | – | – | CCC1(CCCCN2CCN(c3cccc(Cl)c3)CC2)C(=O)Nc2cc(F)c(Cl)cc21 (centres undefined) | 20 | –
28 | 6.57 | 86 | 32 | – | – | – | – | CCC1(CCCCN2CCN(c3ccccc3OC)CC2)C(=O)N(Cc2ccccc2)c2ccccc21 (centres undefined) | > 20 | –
29 | 10.1 | 5 | – | – | – | – | 76 | CCC1(CCCCN2CCN(c3ccc(Cl)cc3)CC2)C(=O)Nc2c(Cl)cc(Cl)cc21 (centres undefined) | < 5 | < 1
30 | 1.96 | 43 | – | – | – | – | – | O=C1Nc2ccc(F)cc2C1CCCCN1CCN(c2cccc(Cl)c2)CC1 (centres undefined) | > 20 | –
31 | 0.41 | 42 | 11 | 40% | > 95 | – | 4 | CCC1(CCCCN2CCN(c3cccc(Cl)c3)CC2)C(=O)Nc2ccccc21 (centres undefined) | > 20 | > 10
32 | 1.8 | 12 | – | inactive | > 95 | – | – | CC(C)CC1(CCCCN2CCN(c3cccc(Cl)c3)CC2)C(=O)Nc2ccccc21 (centres undefined) | 10 | > 10
33 | 3.4 | 6 | – | – | – | – | 40 | O=C1Nc2ccc(F)cc2C1CCCCN1CCN(c2ccc(F)cc2)CC1 (centres undefined) | > 10 | –
34 | 6.99 | 0 | – | – | – | – | – | CCC1(CCCCN2CCN(c3ccc(Cl)cc3)CC2)C(=O)Nc2cc(F)c(Cl)cc21 (centres undefined) | – | –
35 | 2.11 | 24 | – | – | – | – | – | CCC1(CCCCN2CCN(c3cccc(Cl)c3)CC2)C(=O)Nc2ccc(F)cc21 (centres undefined) | < 5 | > 10
36 | 5.11 | 51 | 9 | – | – | – | – | CCC1(CCCCN2CCN(c3ccccc3Cl)CC2)C(=O)Nc2ccccc21 (centres undefined) | > 20 | –
37 | 0.43 | 10 | 12 | – | – | – | – | CCC1(CCCCN2CCN(c3ccc(F)cc3)CC2)C(=O)Nc2ccccc21 (centres undefined) | 10 | < 1
38 | 2.81 | 9 | – | – | – | – | – | CCC1(CCCCN2CCN(c3ccc(Cl)cc3)CC2)C(=O)Nc2ccc(F)cc21 (centres undefined) | > 20 | > 10

Row | Structure (SMILES) | Ki ([1]; read-out: Ki) [nM] | Activity [2] [%] | Activity [3] [%] | Activity [5] | Activity [6] [%] | Ki ([1]; read-out: Log Ki (converted)) [nM] | Stability (Rattus norvegicus [7]) [%] | minimal effective dose (Rattus norvegicus [4]) [mg/kg] | minimal effective dose (Mus musculus) [mg/kg]
39 | CCC1(CCCCN2CC=C(c3ccc(Cl)cc3)CC2)C(=O)Nc2ccccc21 (centres undefined) | 1.02 | 10 | – | inactive | > 95 | – | – | > 20 | –
40 | CCC1(CCCCN2CC=C(c3ccc(F)cc3)CC2)C(=O)Nc2ccccc21 (centres undefined) | 1.19 | 19 | – | – | > 95 | – | – | 20 | –
